Assay outcomes as filed in PubChem.
XBP1 UPR activ: activators of adaptive XBP1 UPR arm, primary screen, cell-based, CHO-XBP1 luciferase reporter, luminescence, uHTS. IRE1-XBP1 UPR activation; percent of tunicamycin response, DMSO as zero. activation, % at 20 µM. 0.33% of 330,000 active;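 active = versus positive control, 20 µM dose yields 30% or more activation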;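 note: 100% = tunicamycin at 10 µg/mL and 0% = DMSO only wells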
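incubation = overnight seeding at 37 °C, 6 h compound treatment at 37 °C | assay system = CHO-XBP1 cells stably carrying IRE1-XBP1-driven luciferase reporter | input = 1000 cells per well | detection = luciferase luminescence | dosing = single point, 20 µM final compound, 1% DMSO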
Jurkat NFkB inh: inhibitors of induced NF-kB luciferase reporter, primary screen, TCR NF-kB activation inhibitor project, cell-based, luminescence, uHTS. inhibition, % at 4 µM. 0.53% of 330,000 active. AID 435003, 2010. Jurkat, PMA/ionomycin-induced NF-kB luciferase reporter; in the data active = inhibition above about 50%
Gli-Sufu antag: Gli-Sufu pathway antagonists, primary screen, luciferase luminescence, Sufu-KO-LIGHT cells, uHTS. 0.74% of 340,000 active. Sufu-KO-LIGHT fibroblasts, Gli luciferase reporter luminescence. inhibition, % at 5 µM;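 active = inhibition above about 55%, limit read from the data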;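 note: 0% = DMSO-treated cells and 100% = wells with medium but no cells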
697 NFkB inh: inhibitors of PMA/ionomycin-induced NF-kB reporter, 697 cells, primary screen, B-cell NF-kB inhibitor project, cell-based, luminescence, uHTS | 697 B-cell NF-kB luciferase reporter, 16 h | inhibition, % at 4 µM | 0.33% of 330,000 active | AID 435022, 2010; in the data active = inhibition above about 35%
CHOP UPR activ: activators of apoptotic CHOP UPR arm, primary screen, cell-based, CHO-CHOP luciferase reporter, luminescence, uHTS; AID 449763, 2010; activation, % at 10 µM; UPR activation; percent of tunicamycin response over DMSO baseline; 0.34% of 330,000 active;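 active = at 10 µM dose, activation of 40% or more, normalized to positive control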;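 note: 100% = tunicamycin at 10 µg/mL and 0% = DMSO alone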
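Dosing – one dose, 10 µM in 0.5% DMSO · System – CHO-CHOP cells, stable luciferase reporter of PERK-eIF2a-CHOP signalling · Input – 500 cells/well · Control set – tunicamycin 10 µg/mL final as positive, DMSO-only wells as negative · Timing – 6 h compound treatment, 37 °C · Measure – % activation vs tunicamycin · Technique – luminescence read with Steady-Glo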
CHOP inhibitor: inhibitors of CHOP promoter induction, primary screen, cell-based, unfolded protein response, luciferase reporter; CHO-K1 CHOP-promoter luciferase, tunicamycin-induced, 15-18 h; inhibition, % at 10 µM; 3.8% of 220,000 active; AID 2732, 2010;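 active = compounds that reduced the stress-induced luciferase reporter signal by more than about 70% of percent inhibition, limit read from the data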;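 note: 0% = tunicamycin plus vehicle and 100% = wells without tunicamycin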
* = called active by the depositor. The list is not random: actives were taken first. Their share in the collection is about 3.9%.

Results for COc1ccc(-c2onc3ccc(Cl)cc23)cc1 ?
XBP1 UPR activ: 1.8; Jurkat NFkB inh: -17.9; Gli-Sufu antag: -17.5; 697 NFkB inh: -21.6; CHOP UPR activ: 2.7; CHOP inhibitor: 79.1*

What do the screens show for `O=C(O)c1ccc(NS(=O)(=O)c2ccc(Cl)c(C(=O)Nc3ccccc3[N+](=O)[O-])c2)cc1`?
XBP1 UPR activ: -2.5; Jurkat NFkB inh: 12.3; Gli-Sufu antag: 1.0; 697 NFkB inh: 2.5; CHOP UPR activ: 2.6

What do the screens show for `Cc1cc(C)cc(NC(=O)C2CCCN(c3nccc(C)n3)C2)c1` (centres undefined)?
XBP1 UPR activ: -0.6; Jurkat NFkB inh: -5.3; Gli-Sufu antag: 3.7; 697 NFkB inh: -2.8; CHOP UPR activ: -1.2; CHOP inhibitor: 59.6

Results for O=C(CSc1ccccc1)Nc1ccc2c(c1)C(=O)NC2=O ?
XBP1 UPR activ: -4.2; Jurkat NFkB inh: 10.4; Gli-Sufu antag: 14.5; 697 NFkB inh: 5.3; CHOP UPR activ: 2.2

How did COc1cccc(-c2cc(C(=O)Nc3c(C)nn(Cc4ccccc4C)c3C)no2)c1 do in these assays?
XBP1 UPR activ: -2.3; Jurkat NFkB inh: 13.0; Gli-Sufu antag: 3.0; 697 NFkB inh: -8.5; CHOP UPR activ: 1.0; CHOP inhibitor: 70.4*

How did N#Cc1ccccc1NC(=O)C1SC(=Nc2ccccc2)C(C(=O)Nc2ccc(Cl)cc2)=C1N (centres undefined) do in these assays?
XBP1 UPR activ: -0.8; Jurkat NFkB inh: 1.6; Gli-Sufu antag: 43.4; 697 NFkB inh: -13.6; CHOP UPR activ: 5.8; CHOP inhibitor: 100.4*

What do the screens show for `COC(=O)C1CN(C(=O)COc2cc(C)cc(C)c2)c2ccccc2O1` (centres undefined)?
XBP1 UPR activ: -1.5; Jurkat NFkB inh: -20.6; 697 NFkB inh: -4.4; CHOP UPR activ: 0.9

What do the screens show for `CC(C)Cn1c(N)c(C(=O)CSc2cc(Cl)ccc2Cl)c(=O)n(C)c1=O`?
XBP1 UPR activ: 4.0; Jurkat NFkB inh: 20.4; 697 NFkB inh: 7.7; CHOP UPR activ: 4.9; CHOP inhibitor: 96.0*

Results for O=C(NCCCN1CCOCC1)c1ccccc1N1C(=O)[C@@H]2Cc3c([nH]c4ccccc34)C(c3cccc(Cl)c3)N2C1=O (some centres undefined) ?
XBP1 UPR activ: -3.2; Jurkat NFkB inh: -1.3; Gli-Sufu antag: -1.3; 697 NFkB inh: 4.0; CHOP UPR activ: 1.3

Results for O=[N+]([O-])c1ccccc1NCCNc1ncc(C(F)(F)F)cc1Cl ?
XBP1 UPR activ: -1.1; Jurkat NFkB inh: -27.8; Gli-Sufu antag: -28.8; 697 NFkB inh: -18.8; CHOP UPR activ: 2.3; CHOP inhibitor: 58.2

Results for Cc1cc2c(N=NC(=O)CCc3ccccc3)c(O)[nH]c2cc1Br ?
XBP1 UPR activ: -2.5; Jurkat NFkB inh: -1.0; Gli-Sufu antag: 9.1; 697 NFkB inh: -4.7; CHOP UPR activ: -0.6; CHOP inhibitor: 83.0*

How did Cc1ccc(-c2cc(C(=O)OCC(=O)Nc3ncc(C(F)(F)F)cc3Cl)c3ccccc3n2)cc1 do in these assays?
XBP1 UPR activ: 3.5; Jurkat NFkB inh: -6.5; Gli-Sufu antag: -5.6; 697 NFkB inh: 13.6; CHOP UPR activ: 0.3; CHOP inhibitor: 82.6*

What do the screens show for `COc1ccc(-c2cc(C(=O)OCC(=O)Nc3cc(C)on3)c3ccccc3n2)cc1OC`?
XBP1 UPR activ: -1.5; Jurkat NFkB inh: -20.7; Gli-Sufu antag: 5.6; 697 NFkB inh: 20.5; CHOP UPR activ: 1.3; CHOP inhibitor: 88.4*

Results for COc1ccc(C(=O)NC(C)c2ccccc2)cc1Br (centres undefined) ?
XBP1 UPR activ: -5.1; Jurkat NFkB inh: 2.1; Gli-Sufu antag: -1.0; 697 NFkB inh: 9.3; CHOP UPR activ: -1.8; CHOP inhibitor: 7.8

How did O=C(CSc1ccccc1)Nc1ccc(-c2nc3ccccc3[nH]2)cc1 do in these assays?
XBP1 UPR activ: 10.0; Jurkat NFkB inh: -123.2; Gli-Sufu antag: -58.4; 697 NFkB inh: -124.7; CHOP UPR activ: 3.2; CHOP inhibitor: 94.5*
